Source: ChEMBL document CHEMBL1154251, “Yeast glycogen synthase kinase-3beta pathway inhibitors from an organic extract of Streptomyces sp” (J Nat Prod, 2009)
Active and inactive are the calls of the source. The rule behind the calls is not given here.

Experiments:
[1] = target: Glycogen synthase kinase-3 beta (Homo sapiens) (UniProt P49841); test: Inhibition of GSK3-beta expressed in H10075 yeast assessed as growth inhibition at 2.5 ug/disk after 72 hrs at 37 degreeC by disc diffusion method
Procedure, shortened: (§1)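 Yeast gsk-3 null strain H10075 (mck1 mds1 mrk1 yol128c disrupted) carrying cloned human GSK-3β on pKT10; grown 2 days at 37 °C in SC minus uracil, then seeded into SC minus uracil agar pH 5.6. Compounds applied on filter disks (20, 10, 5, 2.5 µg per disk); plates incubated 72 h at 25 and 37 °C; zone of inhibition diameter read; duplicate.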

[2] = target: Glycogen synthase kinase-3 beta (Homo sapiens) (UniProt P49841); test: Inhibition of GSK3-beta expressed in H10075 yeast assessed as growth inhibition at 20 ug/disk after 72 hrs at 37 degreeC by disc diffusion method
Procedure, shortened: (§2)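 Yeast gsk-3 null strain H10075 (mck1, mds1, mrk1, yol128c disrupted) carrying pKT10-GSK-3β. Grown 2 days at 37 °C in SC minus uracil broth, then seeded into SC minus uracil agar, pH 5.6. Samples on filter disks, screened at 20 µg/disk, actives retested down to 2.5 µg/disk. Plates held 72 h at both 25 and 37 °C. Zone of inhibition read; duplicates.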

[3] = target: Glycogen synthase kinase-3 beta (Homo sapiens) (UniProt P49841); test: Inhibition of GSK3-beta expressed in H10075 yeast assessed as growth inhibition at 2.5 ug/disk after 72 hrs at 24 degreeC by disc diffusion method
[4] = target: Glycogen synthase kinase-3 beta (Homo sapiens) (UniProt P49841); test: Inhibition of GSK3-beta expressed in H10075 yeast assessed as growth inhibition at 10 ug/disk after 72 hrs at 37 degreeC by disc diffusion method; procedure, shortened: as §2
[5] = target: Glycogen synthase kinase-3 beta (Homo sapiens) (UniProt P49841); test: Inhibition of GSK3-beta expressed in H10075 yeast assessed as growth inhibition at 5 ug/disk after 72 hrs at 24 degreeC by disc diffusion method
[6] = target: Glycogen synthase kinase-3 beta (Homo sapiens) (UniProt P49841); test: Inhibition of GSK3-beta expressed in H10075 yeast assessed as growth inhibition at 10 ug/disk after 72 hrs at 24 degreeC by disc diffusion method
[7] = target: Glycogen synthase kinase-3 beta (Homo sapiens) (UniProt P49841); test: Inhibition of GSK3-beta expressed in H10075 yeast assessed as growth inhibition at 20 ug/disk after 72 hrs at 25 degreeC by disc diffusion method; procedure, shortened: as §1
[8] = target: Glycogen synthase kinase-3 beta (Homo sapiens) (UniProt P49841); test: Inhibition of GSK3-beta expressed in H10075 yeast assessed as growth inhibition at 5 ug/disk after 72 hrs at 37 degreeC by disc diffusion method; procedure, shortened: as §1

Sequence of Glycogen synthase kinase-3 beta (Homo sapiens) (P49841 whole entry, looked up, the tested form may be a part): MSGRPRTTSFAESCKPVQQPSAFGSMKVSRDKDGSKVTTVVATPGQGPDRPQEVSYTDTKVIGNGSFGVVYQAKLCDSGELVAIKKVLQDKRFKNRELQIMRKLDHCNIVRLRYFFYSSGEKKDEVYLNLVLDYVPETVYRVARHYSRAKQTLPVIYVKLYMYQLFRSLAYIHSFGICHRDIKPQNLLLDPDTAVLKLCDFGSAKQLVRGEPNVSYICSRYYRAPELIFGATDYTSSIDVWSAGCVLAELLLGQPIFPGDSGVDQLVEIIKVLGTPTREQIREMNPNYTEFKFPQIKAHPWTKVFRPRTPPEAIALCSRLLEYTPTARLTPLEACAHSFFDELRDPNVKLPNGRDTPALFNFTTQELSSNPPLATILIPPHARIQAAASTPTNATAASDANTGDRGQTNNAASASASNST

## CC/C=C(\C)C(=O)CC(O)CC1CC(=O)NC(=O)C1 (stereo not given)
[1]
  inhibition zone (IZ): 28 mm
[2]
  inhibition zone (IZ): 38 mm
[3]
  inhibition zone (IZ): inactive
[4]
  inhibition zone (IZ): 34 mm
[5]
  inhibition zone (IZ): inactive
[6]
  inhibition zone (IZ): inactive
[7]
  inhibition zone (IZ): 10 mm
[8]
  inhibition zone (IZ): 30 mm

## Cn1sc(=O)n(Cc2ccccc2)c1=O
[1]
  inhibition zone (IZ): inactive
[2]
  inhibition zone (IZ): 11 mm
[3]
  inhibition zone (IZ): inactive
[4]
  inhibition zone (IZ): 10 mm
[5]
  inhibition zone (IZ): 8 mm
[6]
  inhibition zone (IZ): 9 mm
[7]
  inhibition zone (IZ): 10 mm
[8]
  inhibition zone (IZ): 9 mm

## C[C@@H]1C[C@@H]([C@H](O)CC2CC(=O)NC(=O)C2)C(=O)[C@@H](C)C1
[1]
  inhibition zone (IZ): 42 mm
[3]
  inhibition zone (IZ): 25 mm
[5]
  inhibition zone (IZ): 30 mm
[6]
  inhibition zone (IZ): 33 mm
[7]
  inhibition zone (IZ): 36 mm
[8]
  inhibition zone (IZ): 48 mm

## C[C@H]1C[C@H](C)C(=O)[C@@H]([C@H](O)CC2CC(=O)NC(=O)C2)C1
[1]
  inhibition zone (IZ): inactive
[2]
  inhibition zone (IZ): 33 mm
[3]
  inhibition zone (IZ): inactive
[4]
  inhibition zone (IZ): 25 mm
[5]
  inhibition zone (IZ): 12 mm
[6]
  inhibition zone (IZ): 16 mm
[7]
  inhibition zone (IZ): 22 mm
[8]
  inhibition zone (IZ): 15 mm
